From ChEMBL document CHEMBL1149114, “Countering cooperative effects in protease inhibitors using constrained beta-strand-mimicking templates in focused combinatorial libraries” (J Med Chem, 2004)

What was measured:
[1] = molecular target: T1, Human immunodeficiency virus type 1 protease (Human immunodeficiency virus 1, UniProt Q72874); test: (§1) Tested for inhibition of synthetic HIV-1 protease by using fluorometric assay
Procedure, shortened: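 Synthetic HIV-1 PR (SF2 isolate; C67B, C95B, Q7K, L33I mutations, B = L-α-aminobutyric acid) solubilized in 6 M Gu·HCl, refolded 60 min in phosphate pH 7.0/glycerol/BSA buffer. Continuous fluorimetric assay with 50 μM Abz-Thr-Ile-Nle-Phe(p-NO2)-Gln-Arg-NH2 in MES pH 6.5, 100 mM NaCl, 10% glycerol, I = 0.1 M, 37 °C, varying inhibitor. Ki from Dixon or Henderson plots; Km from Hanes plot.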

[2] = molecular target: T1, Human immunodeficiency virus type 1 protease; test: as §1; remark: listed apart in the source

Compound: CC[C@@H](C)[C@@H]1NC(=O)[C@@H](NC[C@@H](O)[C@H](Cc2ccccc2)NC(=O)[C@H](C(C)C)N2CCCC2=O)Cc2ccc(cc2)OCCCNC1=O
- Ki [1]: 1 nM

Compound: CC[C@@H](C)[C@@H]1NC(=O)[C@@H](NC[C@@H](O)[C@H](Cc2ccccc2)NC(=O)[C@@H](NC(=O)[C@H](CC(C)C)NC(C)=O)C(C)C)Cc2ccc(cc2)OCCCNC1=O
- Ki [1]: 0.6 nM

Compound: CC[C@@H](C)[C@@H]1NC(=O)[C@@H](NC[C@@H](O)[C@@H]2Cc3ccc(cc3)OCCCCC(=O)N[C@@H](C(C)C)C(=O)N2)Cc2ccc(cc2)OCCCNC1=O
- Ki [1]: 5 nM

Compound: CC[C@@H](C)[C@@H]1NC(=O)[C@@H](NC[C@H](Cc2ccccc2)NC(=O)OC(C)(C)C)Cc2ccc(cc2)OCCCNC1=O
- Ki [1]: 44 nM

Compound: CC[C@@H](C)[C@@H]1NC(=O)[C@@H](NC[C@@H](O)[C@H](Cc2ccccc2)NC(=O)OC(C)(C)C)Cc2ccc(cc2)OCCCNC1=O
- Ki [1]: 4 nM

Compound: CC[C@@H](C)[C@@H]1NC(=O)[C@@H](NC[C@@H](O)[C@H](Cc2ccccc2)NC(=O)OC2CCOC2)Cc2ccc(cc2)OCCCNC1=O (stereo not given in full)
- Ki [1]: 4 nM

Compound: CC[C@@H](C)[C@@H]1NC(=O)[C@@H](NC[C@@H](O)[C@H](Cc2ccccc2)NC(=O)c2cccc(C)c2)Cc2ccc(cc2)OCCCNC1=O
- Ki [1]: 15 nM

Compound: CC(C)[C@@H]1NC(=O)CCCCCOc2ccc(cc2)C[C@@H]([C@H](O)CN(C2CCCC2)S(=O)(=O)c2ccc(N)cc2)NC1=O
- Ki [2]: 3 nM

Compound: CC(C)CCN(C[C@@H](O)[C@@H]1Cc2ccc(cc2)OCCCCCC(=O)N[C@@H](C(C)C)C(=O)N1)NC(=O)NCc1ccccc1
- Ki [2]: 314 nM

Compound: CCCCCCN(C[C@@H](O)[C@@H]1Cc2ccc(cc2)OCCCCCC(=O)N[C@@H](C(C)C)C(=O)N1)S(=O)(=O)c1ccc(N)cc1
- Ki [2]: 14 nM

Compound: CC(C)CCN(C[C@@H](O)[C@@H]1Cc2ccc(cc2)OCCCCC(=O)N[C@@H](C(C)C)C(=O)N1)S(=O)(=O)c1ccccc1
- Ki [1]: 0.4 nM

Compound: CCC(C)N(C[C@@H](O)[C@@H]1Cc2ccc(cc2)OCCCCCC(=O)N[C@@H](C(C)C)C(=O)N1)S(=O)(=O)c1ccc(N)cc1 (stereo not given in full)
- Ki [2]: 2 nM

Compound: CC(C)CCN(C[C@@H](O)[C@@H]1Cc2ccc(cc2)OCCCCCC(=O)N[C@@H](C(C)C)C(=O)N1)S(=O)(=O)c1ccccc1
- Ki [1]: 1.6 nM

Compound: CC(C)CCN(C[C@@H](O)[C@@H]1Cc2ccc(cc2)OCCCCCC(=O)N[C@@H](C(C)C)C(=O)N1)NC(=O)NC1CCCCC1
- Ki [2]: 207 nM

Compound: CC(C)CCN(C[C@@H](O)[C@@H]1Cc2ccc(cc2)OCCCCCC(=O)N[C@@H](C(C)C)C(=O)N1)S(=O)(=O)c1ccc2ccccc2c1
- Ki [2]: 1 nM

Compound: CC(C)CCN(C[C@@H](O)[C@@H]1Cc2ccc(cc2)OCCCCCC(=O)N[C@@H](C(C)C)C(=O)N1)S(=O)(=O)c1c(C(C)C)cc(C(C)C)cc1C(C)C
- Ki [2]: 4700 nM

Compound: CC(C)[C@@H]1NC(=O)CCCCCOc2ccc(cc2)C[C@@H]([C@H](O)CN(CCCCCC(=O)O)S(=O)(=O)c2ccc(N)cc2)NC1=O
- Ki [2]: 60 nM

Compound: CC(C)[C@@H]1NC(=O)CCCCCOc2ccc(cc2)C[C@@H]([C@H](O)CN(CCc2ccccc2)S(=O)(=O)c2ccc(N)cc2)NC1=O
- Ki [2]: 8 nM

Compound: CC(=O)Nc1ccc(S(=O)(=O)N(CCC(C)C)C[C@@H](O)[C@@H]2Cc3ccc(cc3)OCCCCCC(=O)N[C@@H](C(C)C)C(=O)N2)cc1
- Ki [2]: 10 nM

Compound: COc1ccc(CCN(C[C@@H](O)[C@@H]2Cc3ccc(cc3)OCCCCCC(=O)N[C@@H](C(C)C)C(=O)N2)S(=O)(=O)c2ccc(N)cc2)cc1
- Ki [2]: 3 nM

Compound: CC[C@H](C)[C@H](NC(=O)[C@@H](NC(=O)[C@@H]1CCCN1)C(C)C)C(=O)NCC(O)C1Cc2ccc(cc2)OCCCC(=O)NC(CC(N)=O)C(=O)N1 (stereo not given in full)
- Ki [1]: 12 nM

Compound: CC(C)(C)N(CC(O)C1Cc2ccc(cc2)OCCCC(=O)NC(CC(N)=O)C(=O)N1)C(=O)C1CCCCN1 (stereo not given)
- Ki [1]: 12 nM

Compound: CC(C)CCN(C[C@@H](O)[C@@H]1Cc2ccc(cc2)OCCCCCC(=O)N[C@@H](C(C)C)C(=O)N1)S(=O)(=O)c1cccc([N+](=O)[O-])c1
- Ki [2]: 145 nM

Compound: CC(C)CCN(C[C@@H](O)[C@@H]1Cc2ccc(cc2)OCCCC(=O)N[C@@H](C(N)=O)C(=O)N1)S(=O)(=O)c1ccccc1
- Ki [1]: 1 nM

Compound: CC(C)CCN(C[C@@H](O)[C@@H]1Cc2ccc(cc2)OCCCCCC(=O)N[C@@H](C(C)C)C(=O)N1)S(=O)(=O)c1cccc2cccnc12
- Ki [2]: 295 nM
